High-throughput results from PubChem BioAssay.
The list is not random: actives were taken first. Their share in the collection is about 3.4%.
PKA kinase inh: blocks human protein kinase A activity | AID 524 | inhibition, % at 6 µM | 65,000 tested, 0.1% active | PKA Kemptide phosphorylation, Kinase-Glo ATP luminescence | P17612;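 active = inhibition above the screen-wide mean inhibition plus 3 SD, cut at about 21% in these data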
JNK3 blocker: JNK3 (human) kinase inhibition; P53779; purified JNK3 kinase activity, HTS; 60,000 tested, 0.61% active; inhibition, % at 8 µM; in the data active = inhibition above about 17%
ROCK2 inh: blocks human Rho kinase 2 activity | purified ROCK2, Kinase-Glo ATP depletion luminescence | inhibition, % at 6 µM | 60,000 tested, 0.35% active | AID 604;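 active = inhibition above the screen-wide mean inhibition plus 3 SD, cut at about 18% in these data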
WNV protease inh: inhibitors of West Nile virus NS2B-NS3 protease. P06935. WNV NS2B-NS3 protease, fluorogenic substrate Ex360/Em465; hits give low values. AID 577. z-score (test concentration not listed). 65,000 tested, 0.18% active; in the data active = z-score below about -3
SF1 activator: activates the human nuclear receptor SF-1; Q13285; CHO-K1 Gal4-SF-1 LBD luciferase reporter; % increase over DMSO SF-1-specific signal; activation, % at 10 µM; 65,000 tested, 1.9% active; AID 522;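 active = activation above the mean activation of all tested compounds plus 3 SD, cut at about 50% in these data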
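Assay system: CHO-K1 cells co-transfected with Gal4 DBD–human SF-1 LBD, 5xGal4 luciferase reporter; doses: 10 µM only; incubation: 20 h compound exposure at 37 °C after 1 h cell settling; signal: luciferase light emission; evaluation: percent activation versus DMSO; repeats: one test per compound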
RORA act: activators of human nuclear receptor RORA; P35398; CHO-K1 Gal4-RORA LBD luciferase reporter, luminescence; percent increase over mock-subtracted basal signal; activation, % at 10 µM; 65,000 tested, 1.5% active;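 active = activation above the mean of all tested compounds plus 3 SD, cut at about 49% in these data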
Target sequence (P35398 whole entry, looked up, the tested form may be a part): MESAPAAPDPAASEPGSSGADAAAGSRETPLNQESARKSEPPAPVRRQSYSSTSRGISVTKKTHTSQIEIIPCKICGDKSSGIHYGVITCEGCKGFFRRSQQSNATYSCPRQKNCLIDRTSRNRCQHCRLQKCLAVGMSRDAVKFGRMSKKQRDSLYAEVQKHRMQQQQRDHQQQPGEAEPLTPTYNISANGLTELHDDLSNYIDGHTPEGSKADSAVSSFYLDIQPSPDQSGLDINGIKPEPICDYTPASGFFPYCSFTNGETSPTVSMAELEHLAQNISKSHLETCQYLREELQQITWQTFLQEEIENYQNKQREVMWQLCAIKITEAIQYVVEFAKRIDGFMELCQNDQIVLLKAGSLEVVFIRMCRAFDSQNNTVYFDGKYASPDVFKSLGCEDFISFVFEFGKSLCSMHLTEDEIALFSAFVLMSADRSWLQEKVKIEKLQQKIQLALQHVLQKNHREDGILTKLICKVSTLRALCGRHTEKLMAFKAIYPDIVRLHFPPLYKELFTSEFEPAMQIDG
Of the large screens only hits and unclear results are named; the others gave an inactive call.

COc1ccc(-c2cc(C(=O)NC3CCCC3)no2)cc1OC	none
O=C(Cc1cccs1)Nc1nc2ccccc2s1	RORA act 58
Cc1nc(S(=O)(=O)N2CCOCC2)c(C#N)c(C)c1Cl	none
CN(C)c1ccc(NC(=O)CCCc2ccccc2)cc1	RORA act 50
c1c2c(cc3sc(N4CCOCC4)nc13)OCO2	SF1 activator 58
Cn1c(-c2ccc3ccccc3n2)nc2cnccc21	SF1 activator 65, RORA act 55
CCCCN(C)C(=O)CS(=O)(=O)Cc1nc(-c2cccc(OC)c2)oc1C	none
CCCCN1C(=O)/C(=C2\SC(N3CCCCC3)=NC2=O)c2ccccc21	RORA act 60
O=C(Nc1nncs1)C1COc2ccccc2O1 (stereo not given)	none
COc1ccc(Cc2nnc(NC(=O)C3CCCO3)s2)cc1 (stereo not given)	none
O=C(NCC1CCCO1)c1cc(-c2ccccc2)on1 (stereo not given)	SF1 activator 68, RORA act 91
c1csc(-c2nc3ccccc3[nH]2)c1	SF1 activator 94.5
O=C(CS(=O)(=O)c1ccccc1)c1ccc2c(c1)OCCO2	SF1 activator 51.5
O=C(c1ccccc1)c1c[nH]c2cc3c(cc2c1=O)OCO3	none (no result: JNK3 blocker, ROCK2 inh)
CC(=O)Nc1cc(OC(C)=O)c2nonc2c1OC(C)=O	JNK3 blocker 47, ROCK2 inh 84
CN(C)S(=O)(=O)c1ccc2nc(NC(=O)c3cccnc3)sc2c1	SF1 activator 62.1
CCOC(=O)Nc1cccc(OCC(=O)Nc2ccccc2OC)c1	none
O=C(CC1Nc2ccccc2NC1=O)c1ccccc1 (stereo not given)	RORA act 56
Cc1ccc(C(=O)Nc2ncc(Cc3ccc(F)cc3)s2)o1	SF1 activator 119
CCOc1ccc2nc(SCC(=O)N3CCCCCC3)c(C#N)cc2c1	none
CSc1nc(N)nc(SC2C=CCCC2)c1C#N (stereo not given)	none
O=C(Nc1ccc(Oc2ccccc2)cc1)C1CCCO1 (stereo not given)	SF1 activator 58
CCOC(=O)CSc1nc2cc(C)cc(C)c2cc1C#N	none
COc1nc2c(C)cccc2cc1-c1noc(-c2ccco2)n1	none
CCCn1c(=O)c2ccccc2n2c(SCCOc3ccccc3)nnc12	none
COC(=O)CSc1nnc(CNC(=O)Cc2ccccc2)n1C	none
CCOCC(=O)Nc1ccc2c(c1)OCCO2	none
CCCC(=O)Nc1cc(=O)n(C)c(=O)n1C	none
Cc1nnc(SCC(=O)Nc2ncc(Cc3ccc(F)cc3)s2)n1N	none
COc1c(C)cccc1C(=O)Nc1ccc(CN2CCOCC2)cc1	SF1 activator 62
N#Cc1ccccc1NC(=O)Nc1cccc(Cl)c1	none (no result: PKA kinase inh, JNK3 blocker, ROCK2 inh, SF1 activator, RORA act)
O=C1CC(N2CCOCC2)C(=O)N1Cc1ccc(N2CCCC2=O)cc1 (stereo not given)	WNV protease inh -3.2
Cc1cccc(NC(=O)c2cc3ccccc3o2)c1	SF1 activator 89.5
Cc1cc(NC(=O)CN2CCCC2c2nc3ccccc3s2)no1 (stereo not given)	none
CS(=O)(=O)N1CCN(c2nc3ccccc3s2)CC1	RORA act 58
Cc1cc(C(=O)Nc2sc3c(c2C#N)CCC(C(C)(C)C)C3)no1 (stereo not given)	SF1 activator 58
Cc1csc(NC(=O)Nc2cccc(Cl)c2)n1	SF1 activator 63, RORA act 70
O=C(CN1C(=O)C2CC=C(Cl)CC2C1=O)NCc1ccccc1 (stereo not given)	none
O=C(Nc1nccs1)c1ccc(COc2ccc(F)cc2)o1	SF1 activator 64
Cc1cc(C(=O)CN2C(=O)c3ccccc3C2=O)c(C)n1C1CC1	SF1 activator 56
Cn1c(SCc2ccc(C#N)cc2Cl)nc2ccccc21	RORA act 82
COc1cc(NC(=O)C2CC(c3cccc(OC)c3OC)=NO2)cc(OC)c1OC (stereo not given)	JNK3 blocker 69.0
COC(=O)c1ccc(CNC(=O)CSc2nc3sc(C)c(C)c3c(=O)n2C)o1	none
Cc1cc(NC(=O)CSc2nc(-c3ccccc3)cs2)no1	ROCK2 inh 18
C=CCNC(=O)c1ccc2c(c1)nnn2C	none (no result: JNK3 blocker, ROCK2 inh)
COc1ccc(-c2nnc(SC(C)C(=O)Nc3ccc4c(c3)OCCO4)o2)cc1 (stereo not given)	SF1 activator 50
Nc1ccc2nc(-c3ccc(Cl)cc3)[nH]c2c1	SF1 activator 64, RORA act 82
COc1cccc(CNc2ccc3c(c2)ncn3C(C)C)c1OC	SF1 activator 55
C=CC[N+](C)(C)CCCNC(=O)/C=N/O	none
O=C(Cn1cc(C(=O)c2cccs2)c2ccccc21)NCc1ccc2c(c1)OCO2	none
COc1cccc(-c2nnc(NC(=O)C3CCCCC3)o2)c1	none
CCOC(=O)c1cccc(NC(=O)Cn2cnc3c2c(=O)n(C)c(=O)n3C)c1	none
C/C(N)=C(/C#N)C(=O)COC(=O)c1cc(C)n(-c2ccc(F)cc2)c1C	SF1 activator 65, RORA act 67
N#Cc1c(NC(=O)c2ccc(Cn3cc(Br)cn3)o2)sc2c1CCCCCC2	none
Cc1ccnc2ccc(-c3nc4ccccc4o3)cc12	SF1 activator 56
O=C1N=C(N2CCOCC2)S/C1=C1\C(=O)N(Cc2ccccc2)c2ccc(Br)cc21	none
COC(=O)CSc1nc2cc3c(cc2cc1C#N)OCO3	none
Cc1ccc2cc(CCNC(=O)c3ccco3)c(=O)[nH]c2c1C	SF1 activator 63.3, RORA act 50.9
COc1ccc(S(=O)(=O)N2CCSC2c2ccc(N)cc2)cc1 (stereo not given)	none
c1ccc(N2CCN(c3nc4cc5c(cc4s3)OCO5)CC2)cc1	SF1 activator 55, RORA act 70
CCOC(=O)c1c(C)[nH]c2ccc(O)cc12	JNK3 blocker 18
O=C(COc1ccc(F)cc1)Nc1nccs1	RORA act 102
O=C(CSc1nccn1Cc1ccccc1)Nc1nccs1	RORA act 57
CC(Sc1cccc2cccc(C(=O)O)c12)C(=O)O (stereo not given)	none
Cc1csc2ncc(C(=O)Nc3ccon3)c(=O)n12	none
O=C(Nc1ccc(C(=O)Oc2ccccc2)c(O)c1)c1ccco1	none
Cc1c(C(=O)OCC2CCCO2)[nH]c2c1C(=O)CC(c1ccco1)C2 (stereo not given)	RORA act 56
Cc1cc(NC(=O)CSc2nc(CCC3CCCC3)nc3ccccc23)no1	none
CCCCn1c(NC(C)CC)nc2c1c(=O)[nH]c(=O)n2C (stereo not given)	none
CCC(=O)Nc1nc2ccc3nc(C)sc3c2s1	SF1 activator 56, RORA act 82
Clc1ccc(COn2nnc3ccccc32)c(Cl)c1	none
